Measurements as given in ChEMBL document CHEMBL2331443, “Synthesis and biological evaluation of a new class of 4-aminoquinoline-rhodanine hybrid as potent anti-infective agents” (Eur J Med Chem, 2013).
In brackets after ≈: the same amount, converted by molar mass.

Experiments:
[1] = tested on: Plasmodium falciparum; test: Antimalarial activity against Plasmodium falciparum 3D7 assessed as parasite growth inhibition after 72 hrs by MSF assay; format: functional, organism-based; details: 3D7, 72 h
In short: (§1)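 P. falciparum cultures in RPMI-1640-FBS; DMSO stock 5 mg/ml diluted in medium, duplicate wells; 1.0% parasitized cell suspension at 0.8% parasitemia. Incubated 37 °C, 5% CO2 air mixture, 72 h. Lysis buffer with 2× SYBR Green I added, 1 h at 37 °C. Fluorescence read at 485 ± 20 nm excitation / 530 ± 20 nm emission; IC50 by logit regression.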

[2] = Selectivity index, ratio of CC50 for african green monkey Vero cells to IC50 for Plasmodium falciparum K1; format: functional
[3] = tested on: Plasmodium yoelii; test: Antimalarial activity against Plasmodium yoelii infected in erythrocytes assessed as inhibition of beta-hematin formation after 16 hrs by BHIA assay; format: functional, cell-free
In short: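 Plasma from infected animal blood at 50% parasitemia (cardiac puncture into 2.0% citrate, spun 5000 rpm, 10 min, 4 °C). Reaction in 1.0 mL: 100 mM sodium acetate pH 5.1, hemin as substrate, plasma, 1–20 µg compound; controls without compound. Triplicate, 37 °C, 16 h, rotary shaker. Pellet washed, dissolved in 2 N NaOH, absorbance 400 nm; IC50 by nonlinear regression of dose-response.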

[4] = tested on: Plasmodium falciparum; test: Antimalarial activity against Plasmodium falciparum K1 assessed as parasite growth inhibition after 72 hrs by MSF assay; format: functional, organism-based; details: K1, 72 h; in short: as §1
[5] = Cytotoxicity against mouse bone marrow derived macrophage assessed as growth inhibition after 48 hrs by MTS assay; format: cell-based
In short: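 Macrophages washed, plated at 10^5 cells per well in supplemented DMEM, 37 °C, 5% CO2, medium changed every 3rd day, used after 5 days. Compounds added in antibiotic-free, FBS-supplemented DMEM for 48 h at 37 °C, 5% CO2. MTS added for 2 h, absorbance 490 nm; DMSO wells taken as 100% survival.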

[6] = tested on: Mycobacterium tuberculosis; test: Antitubercular activity Mycobacterium tuberculosis H37Rv assessed as growth inhibition after 4 weeks; format: functional; details: 672 h
In short: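 M. tuberculosis H37Rv from Lowenstein-Jensen culture, harvested in N-saline with 0.05% Tween-80 and made single-cell with glass beads. Working inoculum 2 × 10⁷ cfu/mL spread on drug-containing slanted solid medium. Incubated 37 °C for 4 weeks, watching for colonies. Drug-free tubes as control, isoniazid as reference. MIC taken as the lowest concentration giving complete growth inhibition at this inoculum.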

[7] = tested on: Vero; test: Cytotoxicity against african green monkey Vero cells assessed as growth inhibition after 24 hrs by MTS assay; format: cell-based; details: Chlorocebus sabaeus
In short: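 Vero cells plated at 20,000 per well in MEM with antibiotics + 10% FBS, allowed to adhere overnight at 37 °C, 5% CO2. Compound dilutions added in MEM + 10% FBS; known toxic compound positive control, DMSO negative control. After 24 h, MTS added, 2 h at 37 °C, absorbance 490 nm; DMSO wells taken as 100% survival.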

SMILES | IC50 [1] [nM] | Ratio CC50/IC50 [2] | IC50 [3] [µg/mL] | IC50 [4] [nM] | IC50 [5] [nM] | MIC [6] [µM] | IC50 [7] [nM]
O=C1/C(=C/c2ccc([N+](=O)[O-])cc2)SC(=S)N1CCCNc1ccnc2cc(Cl)ccc12 | 23.5 | 180.38 | 3.23 (≈ 6.66 µM) | 45.5 | – | – | –
O=C1/C(=C/c2cccc([N+](=O)[O-])c2)SC(=S)N1CCCNc1ccnc2cc(Cl)ccc12 | 96 | 106.4 | 3.93 (≈ 8.1 µM) | 50.4 | – | – | –
O=C1/C(=C/c2ccc(F)cc2)SC(=S)N1CCCNc1ccnc2cc(Cl)ccc12 | 93.9 | 2083.58 | 4.3 (≈ 9.39 µM) | 13.2 | – | – | –
O=C1/C(=C/c2ccc(Cl)cc2)SC(=S)N1CCCNc1ccnc2cc(Cl)ccc12 | 76.5 | 442.83 | 3.26 (≈ 6.87 µM) | 94.2 | – | – | –
CN(C)c1ccc(/C=C2\SC(=S)N(CCCNc3ccnc4cc(Cl)ccc34)C2=O)cc1 | 49.3 | 4195.05 | 6.35 (≈ 13.1 µM) | 66.2 | – | – | –
O=C1/C(=C/c2ccccc2[N+](=O)[O-])SC(=S)N1CCCNc1ccnc2cc(Cl)ccc12 | 38.2 | 639.19 | 3.3 (≈ 6.8 µM) | 83.8 | 70700 | 6.25 (≈ 3.03 µg/mL) | > 100000
O=C1/C(=C/c2ccccc2)SC(=S)N1CCNc1ccnc2cc(Cl)ccc12 | 58.7 | 29.16 | 8.21 (≈ 19.3 µM) | 104 | – | – | –
CCc1ccc(/C=C2\SC(=S)N(CCNc3ccnc4cc(Cl)ccc34)C2=O)cc1 | 42.7 | 17.51 | 6.73 (≈ 14.8 µM) | 95.7 | – | – | –
O=C1/C(=C/c2ccccn2)SC(=S)N1CCNc1ccnc2cc(Cl)ccc12 | > 1170 | – | 16.5 (≈ 38.6 µM) | > 1100 | – | – | –
O=C1/C(=C/c2ccc([N+](=O)[O-])cc2)SC(=S)N1CCNc1ccnc2cc(Cl)ccc12 | 870 | 56.19 | 12.8 (≈ 27.1 µM) | 840 | – | – | –
COc1cc(/C=C2\SC(=S)N(CCNc3ccnc4cc(Cl)ccc34)C2=O)cc(OC)c1OC | 34.8 | 88.79 | 7.31 (≈ 14.2 µM) | 59.3 | – | – | –
O=C1CSC(=S)N1CCNc1ccnc2cc(Cl)ccc12 | 181 | 112.54 | 4.9 (≈ 14.5 µM) | 80.1 | – | – | –
O=C1CSC(=S)N1CCCNc1ccnc2cc(Cl)ccc12 | 200 | 88.3 | 8.16 (≈ 23.2 µM) | 45.1 | – | – | –
O=C1CSC(=S)N1CCCCNc1ccnc2cc(Cl)ccc12 | 242 | 75.44 | 6.21 (≈ 17 µM) | 58.2 | – | 12.5 (≈ 4.57 µg/mL) | –
O=C1/C(=C/c2ccccc2)SC(=S)N1CCCCNc1ccnc2cc(Cl)ccc12 | 43.5 | 113.53 | 4.03 (≈ 8.88 µM) | 153 | – | – | –
CCc1ccc(/C=C2\SC(=S)N(CCCCNc3ccnc4cc(Cl)ccc34)C2=O)cc1 | 54.5 | 102.86 | 6.21 (≈ 12.9 µM) | 144 | – | – | –
O=C1/C(=C/c2ccncc2)SC(=S)N1CCCCNc1ccnc2cc(Cl)ccc12 | 93.5 | 60.39 | 6.3 (≈ 13.8 µM) | 308 | – | – | –
O=C1/C(=C/c2ccco2)SC(=S)N1CCCCNc1ccnc2cc(Cl)ccc12 | 35 | 92.72 | 2.78 (≈ 6.26 µM) | 151 | 70700 | 6.25 (≈ 2.77 µg/mL) | > 100000
O=C1/C(=C/c2ccc([N+](=O)[O-])cc2)SC(=S)N1CCCCNc1ccnc2cc(Cl)ccc12 | 40 | 3720.88 | 17.3 (≈ 34.7 µM) | 88.8 | – | – | –
CN(C)c1ccc(/C=C2\SC(=S)N(CCCCNc3ccnc4cc(Cl)ccc34)C2=O)cc1 | 31 | 422.41 | 4.23 (≈ 8.51 µM) | 54.6 | – | – | –
COc1cc(/C=C2\SC(=S)N(CCCCNc3ccnc4cc(Cl)ccc34)C2=O)cc(OC)c1OC | 43.1 | 110.08 | 3.93 (≈ 7.22 µM) | 70.1 | – | 12.5 (≈ 6.8 µg/mL) | –
COc1ccc(/C=C2\SC(=S)N(CCCCNc3ccnc4cc(Cl)ccc34)C2=O)c2ccccc12 | 280 | 356.27 | 4.05 (≈ 7.58 µM) | 284 | > 100000 | 6.25 (≈ 3.34 µg/mL) | > 100000
COc1cc(/C=C2\SC(=S)N(CCCNc3ccnc4cc(Cl)ccc34)C2=O)cc(OC)c1OC | 56 | 193.92 | 3.33 (≈ 6.28 µM) | 42.2 | – | – | –
COc1ccc(/C=C2\SC(=S)N(CCCNc3ccnc4cc(Cl)ccc34)C2=O)c2ccccc12 | 90.7 | 64.55 | 2.65 (≈ 5.1 µM) | 59.3 | – | – | –
CCN(CC)CCCC(C)Nc1ccnc2cc(Cl)ccc12 (stereo not drawn) [CHLOROQUINE] | – | – | 4.3 (≈ 13.4 µM) | – | – | – | –
NNC(=O)c1ccncc1 [ISONIAZID] | – | – | – | – | > 100000 | 0.217 (≈ 0.0298 µg/mL) | > 100000
CO[C@H]1/C=C/O[C@@]2(C)Oc3c(C)c(O)c4c(O)c(c(/C=N/N5CCN(C)CC5)c(O)c4c3C2=O)NC(=O)/C(C)=C\C=C\[C@H](C)[C@H](O)[C@@H](C)[C@@H](O)[C@@H](C)[C@H](OC(C)=O)[C@@H]1C [RIFAMPIN] | – | – | – | – | > 100000 | 0.243 (≈ 0.2 µg/mL) | > 100000
